Data reported in ChEMBL document CHEMBL5696442, “Discovery of type II inhibitors of TGFβ-activated kinase 1 (TAK1) and mitogen-activated protein kinase kinase kinase kinase 2 (MAP4K2)” (J Med Chem, 2015).
Active and inactive are the calls of the source. No cut-off for these calls is given here.

Key:
[1] = target: Mitogen-activated protein kinase 10 (Homo sapiens, UniProt P53779); assay: Inhibition of JNK3 Lys2 labeling site in human A-375 cells at 0.5 uM by KiNativ Profiling analysis relative to control; type: cell-based
Mitogen-activated protein kinase 10, sequence (P53779 whole entry): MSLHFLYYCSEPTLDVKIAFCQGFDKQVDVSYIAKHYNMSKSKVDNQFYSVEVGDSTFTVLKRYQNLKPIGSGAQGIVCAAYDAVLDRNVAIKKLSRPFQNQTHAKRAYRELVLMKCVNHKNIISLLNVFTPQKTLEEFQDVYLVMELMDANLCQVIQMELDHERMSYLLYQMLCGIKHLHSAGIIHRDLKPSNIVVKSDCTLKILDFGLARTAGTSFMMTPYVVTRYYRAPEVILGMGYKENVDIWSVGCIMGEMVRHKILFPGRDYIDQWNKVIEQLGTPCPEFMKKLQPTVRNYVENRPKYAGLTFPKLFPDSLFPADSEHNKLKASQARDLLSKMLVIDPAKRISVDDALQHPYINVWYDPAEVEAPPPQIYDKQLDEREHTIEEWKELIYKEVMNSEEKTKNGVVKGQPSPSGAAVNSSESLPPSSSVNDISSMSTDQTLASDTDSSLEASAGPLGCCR

[2] = target: T1, Inhibitor of nuclear factor kappa-B kinase subunit epsilon (Homo sapiens) (UniProt Q14164); assay: Inhibition of IKKe Lys2 labeling site in human A-375 cells at 0.5 uM by KiNativ Profiling analysis relative to control; type: cell-based
T1 sequence (whole entry): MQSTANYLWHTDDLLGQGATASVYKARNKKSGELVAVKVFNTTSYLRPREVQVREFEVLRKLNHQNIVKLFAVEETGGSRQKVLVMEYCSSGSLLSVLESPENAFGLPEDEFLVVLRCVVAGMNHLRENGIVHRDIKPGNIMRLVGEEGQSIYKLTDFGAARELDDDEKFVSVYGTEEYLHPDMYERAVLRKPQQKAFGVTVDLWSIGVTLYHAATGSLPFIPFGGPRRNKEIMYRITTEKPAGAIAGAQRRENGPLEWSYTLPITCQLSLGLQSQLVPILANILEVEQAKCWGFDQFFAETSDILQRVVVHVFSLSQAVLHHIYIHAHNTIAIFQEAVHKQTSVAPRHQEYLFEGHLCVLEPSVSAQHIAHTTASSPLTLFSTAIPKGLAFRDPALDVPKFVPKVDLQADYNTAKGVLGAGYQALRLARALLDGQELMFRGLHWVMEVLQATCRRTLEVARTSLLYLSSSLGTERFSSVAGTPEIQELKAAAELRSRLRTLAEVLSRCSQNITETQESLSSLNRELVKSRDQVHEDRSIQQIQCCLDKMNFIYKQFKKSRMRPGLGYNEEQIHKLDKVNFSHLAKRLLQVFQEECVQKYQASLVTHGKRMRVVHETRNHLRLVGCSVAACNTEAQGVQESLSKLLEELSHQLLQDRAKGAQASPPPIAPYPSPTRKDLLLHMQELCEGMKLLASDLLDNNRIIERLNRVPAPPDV

[3] = target: Serine/threonine-protein kinase SMG1 (Homo sapiens) (UniProt Q96Q15); assay: Inhibition of SMG1 ATP labeling site harbouring SYPYLFKGLEDLHLDER in human A-375 cells at 0.5 uM by KiNativ Profiling analysis relative to control; type: cell-based
How it was run: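 Live A375 melanoma cells treated with compound at 5 or 0.5 μM, then lysed. Lysate kinases were labeled with a lysine-reactive ATP or ADP-biotin probe. Inhibition was read as protection of labeling sites from the probe.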

[4] = target: T2, Mitogen-activated protein kinase kinase kinase 20 (Homo sapiens, UniProt Q9NYL2); assay: Inhibition of ZAK (unknown origin) Lys1 labeling site by KiNativ Profiling analysis
Target sequence in this assay (Q9NYL2 whole entry): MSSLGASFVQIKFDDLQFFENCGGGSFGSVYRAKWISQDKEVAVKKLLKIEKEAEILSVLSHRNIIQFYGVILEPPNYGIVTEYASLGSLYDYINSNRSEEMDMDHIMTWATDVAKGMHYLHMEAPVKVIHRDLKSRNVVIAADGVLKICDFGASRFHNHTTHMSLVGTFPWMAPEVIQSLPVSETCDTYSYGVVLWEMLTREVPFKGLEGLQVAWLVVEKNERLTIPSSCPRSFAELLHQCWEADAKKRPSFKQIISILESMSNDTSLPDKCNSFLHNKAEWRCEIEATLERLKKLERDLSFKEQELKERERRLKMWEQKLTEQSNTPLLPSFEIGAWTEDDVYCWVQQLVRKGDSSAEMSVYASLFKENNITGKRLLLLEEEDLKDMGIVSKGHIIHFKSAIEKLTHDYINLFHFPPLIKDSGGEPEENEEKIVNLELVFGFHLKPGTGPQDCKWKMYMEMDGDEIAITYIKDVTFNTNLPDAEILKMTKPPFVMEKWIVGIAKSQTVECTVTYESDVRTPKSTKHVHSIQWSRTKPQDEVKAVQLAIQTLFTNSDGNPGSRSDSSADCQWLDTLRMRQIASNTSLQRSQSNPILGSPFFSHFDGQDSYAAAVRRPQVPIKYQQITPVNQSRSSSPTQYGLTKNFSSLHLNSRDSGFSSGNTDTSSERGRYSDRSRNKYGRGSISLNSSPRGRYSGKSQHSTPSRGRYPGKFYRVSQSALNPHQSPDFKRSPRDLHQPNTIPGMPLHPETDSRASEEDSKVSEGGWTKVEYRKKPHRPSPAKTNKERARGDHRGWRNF

[5] = target: T2, Mitogen-activated protein kinase kinase kinase 20; assay: Inhibition of ZAK Lys1 labeling site in human A-375 cells at 0.05 uM by KiNativ Profiling analysis relative to control; type: cell-based
[6] = target: T3, Kinase suppressor of Ras 2 (Homo sapiens) (UniProt Q6VAB6); assay: Inhibition of KSR2 ACT labeling site in human A-375 cells at 0.05 uM by KiNativ Profiling analysis relative to control; type: cell-based
T3 sequence (whole entry): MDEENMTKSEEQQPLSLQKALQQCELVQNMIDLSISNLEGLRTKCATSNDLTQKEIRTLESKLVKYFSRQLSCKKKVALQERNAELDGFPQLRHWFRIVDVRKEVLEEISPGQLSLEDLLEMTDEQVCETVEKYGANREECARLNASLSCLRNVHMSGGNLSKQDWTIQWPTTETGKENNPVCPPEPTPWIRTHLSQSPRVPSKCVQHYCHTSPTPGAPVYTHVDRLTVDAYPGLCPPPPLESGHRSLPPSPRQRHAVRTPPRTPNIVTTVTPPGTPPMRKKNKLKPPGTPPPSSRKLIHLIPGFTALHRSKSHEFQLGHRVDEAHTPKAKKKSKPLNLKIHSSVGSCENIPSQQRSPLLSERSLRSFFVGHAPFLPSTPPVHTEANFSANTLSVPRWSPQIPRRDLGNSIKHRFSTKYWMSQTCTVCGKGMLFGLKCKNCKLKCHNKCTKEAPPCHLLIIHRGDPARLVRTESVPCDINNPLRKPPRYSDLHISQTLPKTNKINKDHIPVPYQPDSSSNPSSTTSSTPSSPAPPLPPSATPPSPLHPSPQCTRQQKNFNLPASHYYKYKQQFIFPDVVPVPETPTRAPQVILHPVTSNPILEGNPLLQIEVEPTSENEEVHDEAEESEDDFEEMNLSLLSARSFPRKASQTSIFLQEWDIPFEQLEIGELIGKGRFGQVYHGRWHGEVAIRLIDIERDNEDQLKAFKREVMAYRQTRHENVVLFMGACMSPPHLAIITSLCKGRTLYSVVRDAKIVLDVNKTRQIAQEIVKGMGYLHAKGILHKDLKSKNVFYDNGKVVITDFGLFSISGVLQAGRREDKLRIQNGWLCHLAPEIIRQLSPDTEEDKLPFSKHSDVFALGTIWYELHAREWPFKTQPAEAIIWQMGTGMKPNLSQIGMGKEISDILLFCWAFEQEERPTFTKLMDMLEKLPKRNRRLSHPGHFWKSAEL

[7] = target: Mitogen-activated protein kinase kinase kinase 4 (Homo sapiens) (UniProt Q9Y6R4); assay: Inhibition of MAP3K4 Lys2 labeling site in human A-375 cells at 0.5 uM by KiNativ Profiling analysis relative to control; type: cell-based
Mitogen-activated protein kinase kinase kinase 4 (Homo sapiens), sequence (Q9Y6R4 whole entry): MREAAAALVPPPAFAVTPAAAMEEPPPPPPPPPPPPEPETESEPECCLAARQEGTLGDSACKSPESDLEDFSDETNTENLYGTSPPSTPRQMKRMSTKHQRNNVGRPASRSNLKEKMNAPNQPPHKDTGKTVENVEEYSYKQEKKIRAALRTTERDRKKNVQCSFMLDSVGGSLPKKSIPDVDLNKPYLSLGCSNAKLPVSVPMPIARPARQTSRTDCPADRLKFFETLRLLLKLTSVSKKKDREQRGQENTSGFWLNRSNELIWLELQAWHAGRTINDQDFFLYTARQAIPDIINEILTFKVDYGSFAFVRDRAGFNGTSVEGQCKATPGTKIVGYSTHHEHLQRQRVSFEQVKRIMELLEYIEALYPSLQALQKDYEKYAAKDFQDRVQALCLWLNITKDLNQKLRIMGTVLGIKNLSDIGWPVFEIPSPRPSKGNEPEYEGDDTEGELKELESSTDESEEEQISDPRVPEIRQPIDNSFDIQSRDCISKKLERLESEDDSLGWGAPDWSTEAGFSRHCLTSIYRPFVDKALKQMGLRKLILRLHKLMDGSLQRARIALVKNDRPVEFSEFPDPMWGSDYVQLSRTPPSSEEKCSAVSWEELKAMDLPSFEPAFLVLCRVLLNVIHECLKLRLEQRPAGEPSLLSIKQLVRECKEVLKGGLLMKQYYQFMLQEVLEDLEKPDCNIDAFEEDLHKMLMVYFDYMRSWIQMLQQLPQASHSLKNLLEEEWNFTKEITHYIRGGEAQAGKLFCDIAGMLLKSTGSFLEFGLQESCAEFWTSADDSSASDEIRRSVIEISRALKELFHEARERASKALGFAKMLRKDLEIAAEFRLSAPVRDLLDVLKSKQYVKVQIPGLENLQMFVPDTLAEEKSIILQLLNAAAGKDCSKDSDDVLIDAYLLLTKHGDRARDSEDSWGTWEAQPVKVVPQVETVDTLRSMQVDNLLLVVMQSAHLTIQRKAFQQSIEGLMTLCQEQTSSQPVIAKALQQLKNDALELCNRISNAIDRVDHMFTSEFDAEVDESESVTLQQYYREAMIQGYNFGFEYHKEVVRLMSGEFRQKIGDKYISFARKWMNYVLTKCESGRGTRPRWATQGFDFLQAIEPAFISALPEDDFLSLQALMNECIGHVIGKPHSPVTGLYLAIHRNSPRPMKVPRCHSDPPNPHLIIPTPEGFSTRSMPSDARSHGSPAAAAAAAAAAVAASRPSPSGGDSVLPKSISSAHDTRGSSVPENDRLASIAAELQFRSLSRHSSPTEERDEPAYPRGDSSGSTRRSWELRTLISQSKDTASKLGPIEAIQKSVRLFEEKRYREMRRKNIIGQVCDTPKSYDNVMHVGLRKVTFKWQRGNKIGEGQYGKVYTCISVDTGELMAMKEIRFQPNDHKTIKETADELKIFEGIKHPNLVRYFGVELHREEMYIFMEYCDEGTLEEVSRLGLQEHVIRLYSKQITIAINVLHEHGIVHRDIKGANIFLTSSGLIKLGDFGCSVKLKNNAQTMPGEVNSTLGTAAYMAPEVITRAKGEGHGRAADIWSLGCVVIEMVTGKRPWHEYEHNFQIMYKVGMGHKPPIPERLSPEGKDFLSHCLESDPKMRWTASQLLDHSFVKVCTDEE

[8] = target: Cyclin-dependent kinase 8 (Homo sapiens) (UniProt P49336); assay: Inhibition of CDK8 Lys2 labeling site in human A-375 cells at 0.05 uM by KiNativ Profiling analysis relative to control; type: cell-based
Cyclin-dependent kinase 8 (Homo sapiens), sequence (P49336 whole entry, the tested form may be a part): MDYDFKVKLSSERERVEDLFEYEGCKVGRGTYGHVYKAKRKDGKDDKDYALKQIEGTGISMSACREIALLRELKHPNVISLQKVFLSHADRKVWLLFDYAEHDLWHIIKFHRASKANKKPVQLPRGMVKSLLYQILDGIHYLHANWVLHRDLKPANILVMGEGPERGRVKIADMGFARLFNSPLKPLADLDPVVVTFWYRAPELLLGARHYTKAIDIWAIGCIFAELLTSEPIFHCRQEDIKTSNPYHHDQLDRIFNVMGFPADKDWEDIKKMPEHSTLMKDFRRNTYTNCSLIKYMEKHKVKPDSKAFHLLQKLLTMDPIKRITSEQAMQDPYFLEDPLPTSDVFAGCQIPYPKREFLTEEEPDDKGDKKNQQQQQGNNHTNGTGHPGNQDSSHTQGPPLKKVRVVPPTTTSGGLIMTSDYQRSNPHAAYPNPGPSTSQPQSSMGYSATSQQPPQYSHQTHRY

[9] = target: Ribosomal protein S6 kinase alpha-3 (Homo sapiens) (UniProt P51812); assay: Inhibition of RSK2 domain2 Lys2 labeling site in human A-375 cells at 0.05 uM by KiNativ Profiling analysis relative to control; type: cell-based
Ribosomal protein S6 kinase alpha-3 (Homo sapiens), sequence (P51812 whole entry, the tested form may be a part): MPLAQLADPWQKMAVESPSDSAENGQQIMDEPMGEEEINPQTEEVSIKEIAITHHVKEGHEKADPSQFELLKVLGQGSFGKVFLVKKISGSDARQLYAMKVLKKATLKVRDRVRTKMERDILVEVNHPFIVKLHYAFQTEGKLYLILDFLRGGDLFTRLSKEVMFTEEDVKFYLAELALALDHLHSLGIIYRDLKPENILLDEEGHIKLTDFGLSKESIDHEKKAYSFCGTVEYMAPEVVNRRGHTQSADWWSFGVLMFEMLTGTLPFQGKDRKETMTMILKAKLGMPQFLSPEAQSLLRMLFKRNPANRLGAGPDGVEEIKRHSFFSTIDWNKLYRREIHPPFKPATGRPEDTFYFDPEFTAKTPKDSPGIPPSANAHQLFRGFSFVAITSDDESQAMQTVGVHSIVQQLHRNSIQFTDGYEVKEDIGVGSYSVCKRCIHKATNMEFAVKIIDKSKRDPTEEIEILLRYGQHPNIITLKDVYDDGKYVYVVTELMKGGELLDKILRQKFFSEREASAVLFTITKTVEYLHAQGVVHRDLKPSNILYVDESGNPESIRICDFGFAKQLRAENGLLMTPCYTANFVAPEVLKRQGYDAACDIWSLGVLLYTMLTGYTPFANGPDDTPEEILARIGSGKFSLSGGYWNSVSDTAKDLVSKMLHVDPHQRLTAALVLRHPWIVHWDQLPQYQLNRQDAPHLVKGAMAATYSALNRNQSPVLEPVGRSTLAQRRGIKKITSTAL

[10] = target: Casein kinase II subunit alpha (Homo sapiens) (UniProt P68400); assay: Inhibition of CK2a1 Protein Kinase Domain in human A-375 cells at 0.05 uM by KiNativ Profiling analysis relative to control; type: cell-based
Casein kinase II subunit alpha (Homo sapiens), sequence (P68400 whole entry, looked up, the tested form may be a part): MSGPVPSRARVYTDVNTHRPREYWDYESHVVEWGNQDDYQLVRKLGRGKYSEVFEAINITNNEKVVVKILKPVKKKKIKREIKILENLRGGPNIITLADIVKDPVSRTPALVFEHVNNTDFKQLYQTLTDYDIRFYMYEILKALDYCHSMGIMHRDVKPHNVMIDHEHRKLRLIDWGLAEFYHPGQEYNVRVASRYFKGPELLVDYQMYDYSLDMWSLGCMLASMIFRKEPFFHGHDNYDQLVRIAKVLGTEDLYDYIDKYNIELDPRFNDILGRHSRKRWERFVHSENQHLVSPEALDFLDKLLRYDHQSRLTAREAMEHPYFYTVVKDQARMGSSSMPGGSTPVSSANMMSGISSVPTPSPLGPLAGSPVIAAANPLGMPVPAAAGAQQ

GEN2.2 = assay: Inhibition of CL097 induced p38 phosphorylation level in human GEN2.2 cells at 1 uM preincubated with compound for 1 hr followed by CL097 stimulation and measured after 30 mins by Western blot analysis; type: functional, cell-based
How it was run: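 Gen2.2 cells were pretreated with compound at 1 μM for 1 h, then stimulated with CL097 for 30 min. Lysates were analysed by Western blot for phosphorylation of p105, p38 and JNK1/2.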

`CCN1CCN(Cc2ccc(NC(=O)c3ccc(C)c(/C=C/c4cnc5[nH]ccc5c4OC)c3)cc2C(F)(F)F)CC1` gave an inhibition [1] of 40.6%, an inhibition [2] of 16.9% and an inhibition [3] of 33.7%. The IC50 [4] was 469 nM, the inhibition [5] was 80.5% and the inhibition [6] was 8.6%. For the same molecule, the inhibition [7] was -4.4%, the inhibition [8] was -9.4% and the inhibition [9] was 0.3%. The inhibition [10] was 11.4%.

`CCN1CCN(Cc2ccc(NC(=O)c3ccc(C)c(Oc4ccnc5[nH]ccc45)c3)cc2C(F)(F)F)CC1` showed an inhibition [1] of 73.7%, an inhibition [2] of 35.7% and an inhibition [3] of 3%. For the same molecule, the IC50 [4] was 698 nM, the inhibition (GEN2.2) was “Active” and the inhibition [5] was 74.1%. It also gave an inhibition [6] of 37%, an inhibition [7] of 1.2% and an inhibition [8] of 32.1%. For the same molecule, the inhibition [9] was 2.2% and the inhibition [10] was -4.1%.

With `CNc1cc(Oc2cc(C(=O)Nc3cc(-n4cnc(C)c4)cc(C(F)(F)F)c3)ccc2C)ncn1` the inhibition (GEN2.2) was “inactive”.
